In publication PMC5131535 (ACS chemical neuroscience, 2016):
Where “and” joins values, the source holds several entries; their conditions need not be identical. Identical values can stand only once. Like-named read-outs stand apart in the source and are kept apart here.

How the values were obtained:
hERG = hERG (Homo sapiens, UniProt Q12809); assay: Lead Profiling Screen; assay type: binding; details: among 58 GPCRs, ion channels and transporters
L-type calcium channel = assay: Lead Profiling Screen; assay type: binding; details: significant interaction
Kir2.1 = molecular target: T1, Kir2.1 (Homo sapiens, UniProt P63252); assay: Tl+ flux selectivity assay, Kir2.1; assay type: cell-based; details: for Kir Channel Selectivity (Fold) 2.1: Thallium flux, Kir7.1 over Kir2.1
T1 sequence (P63252 1-427): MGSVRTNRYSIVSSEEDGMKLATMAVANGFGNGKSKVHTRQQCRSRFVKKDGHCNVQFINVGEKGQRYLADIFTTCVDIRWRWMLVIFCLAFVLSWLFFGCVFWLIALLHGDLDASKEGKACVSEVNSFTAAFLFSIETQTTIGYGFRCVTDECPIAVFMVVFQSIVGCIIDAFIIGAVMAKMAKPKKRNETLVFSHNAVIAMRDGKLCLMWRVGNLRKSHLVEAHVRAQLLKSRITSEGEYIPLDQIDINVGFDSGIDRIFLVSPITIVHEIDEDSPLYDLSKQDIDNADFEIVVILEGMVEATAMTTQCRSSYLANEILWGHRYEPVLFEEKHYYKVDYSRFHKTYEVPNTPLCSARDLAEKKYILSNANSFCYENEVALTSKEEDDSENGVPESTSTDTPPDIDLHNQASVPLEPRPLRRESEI
How it was run: (§1)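 Tetracycline-inducible stable T-REx-HEK-293 lines, induced overnight with 1 µg/ml tetracycline in DMEM/10% dialyzed FBS. Cells loaded 1 hr with 1.2 µM Thallos-AM in HBSS/20 mM HEPES pH 7.3 with 0.01% Pluronic F-127. Baseline fluorescence (ex 470, em 540 nm) read at 1 Hz before adding stimulus buffer with 1.8 mM Tl₂SO₄. Traces normalized to first point and vehicle-subtracted; slope taken 5–20 s post-Tl⁺; IC50 by nonlinear regression of CRCs.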

Dopamine D2S receptor = Dopamine D2S receptor (Homo sapiens, UniProt P14416); assay: Lead Profiling Screen; assay type: binding; details: significant interaction
Sequence of Dopamine D2S receptor (P14416 1-414 isoform P14416-2): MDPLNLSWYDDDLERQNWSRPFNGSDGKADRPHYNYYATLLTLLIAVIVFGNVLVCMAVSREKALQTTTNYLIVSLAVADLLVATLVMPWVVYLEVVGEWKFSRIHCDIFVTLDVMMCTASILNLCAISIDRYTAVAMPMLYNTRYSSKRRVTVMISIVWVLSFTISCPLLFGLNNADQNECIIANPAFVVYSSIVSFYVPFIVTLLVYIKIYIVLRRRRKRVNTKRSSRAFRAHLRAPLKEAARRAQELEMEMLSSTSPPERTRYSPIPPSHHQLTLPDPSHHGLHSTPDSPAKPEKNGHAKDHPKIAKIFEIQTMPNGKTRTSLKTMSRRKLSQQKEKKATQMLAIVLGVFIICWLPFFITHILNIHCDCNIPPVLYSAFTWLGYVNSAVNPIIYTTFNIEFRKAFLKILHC

Kir1.1 = assay: Tl+ flux selectivity assay, Kir1.1; assay type: cell-based; details: Thallium flux, Kir7.1 over Kir1.1
How it was run: as §1

[1] = Protein binding in plasma; details: human
[2] = CNS distribution study in mice; assay type: in vivo, mouse; details: average of four mice
Dopamine D4.2 receptor = Dopamine D4.2 receptor (Homo sapiens, UniProt P21917, DEL265-296); assay: Lead Profiling Screen; assay type: binding; details: significant interaction
Sigma σ1 receptor = Sigma σ1 receptor (Homo sapiens, UniProt Q99720); assay: Lead Profiling Screen; assay type: binding; details: significant interaction
Sequence of Sigma σ1 receptor (Q99720 whole entry): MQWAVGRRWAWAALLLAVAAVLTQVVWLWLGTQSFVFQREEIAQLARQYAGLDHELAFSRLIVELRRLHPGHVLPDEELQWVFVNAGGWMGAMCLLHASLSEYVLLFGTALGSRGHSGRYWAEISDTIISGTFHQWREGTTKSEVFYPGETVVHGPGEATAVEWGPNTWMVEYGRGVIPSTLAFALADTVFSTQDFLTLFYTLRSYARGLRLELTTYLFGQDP

Kir7.1-M125R [3] = molecular target: T2, Kir7.1-M125R (Homo sapiens, UniProt O60928, M125R); assay: Tl+ flux assay in T-REx-HEK293 cells expressing Kir7.1-M125R; assay type: cell-based
T2 sequence (O60928 1-360 M125R): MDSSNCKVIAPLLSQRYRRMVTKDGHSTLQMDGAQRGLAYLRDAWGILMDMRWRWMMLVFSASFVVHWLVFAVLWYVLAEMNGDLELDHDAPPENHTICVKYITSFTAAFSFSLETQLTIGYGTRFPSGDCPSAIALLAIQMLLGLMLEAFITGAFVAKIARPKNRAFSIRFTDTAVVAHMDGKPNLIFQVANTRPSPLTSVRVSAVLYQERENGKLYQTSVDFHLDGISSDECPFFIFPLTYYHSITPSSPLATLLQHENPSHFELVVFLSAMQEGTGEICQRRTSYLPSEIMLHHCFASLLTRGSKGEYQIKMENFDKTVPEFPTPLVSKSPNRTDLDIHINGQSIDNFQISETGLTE
How it was run: as §1

Norepinephrine receptor = Norepinephrine receptor (Homo sapiens, UniProt P23975); assay: Lead Profiling Screen; assay type: binding; details: significant interaction
Sequence of Norepinephrine receptor (P23975 whole entry): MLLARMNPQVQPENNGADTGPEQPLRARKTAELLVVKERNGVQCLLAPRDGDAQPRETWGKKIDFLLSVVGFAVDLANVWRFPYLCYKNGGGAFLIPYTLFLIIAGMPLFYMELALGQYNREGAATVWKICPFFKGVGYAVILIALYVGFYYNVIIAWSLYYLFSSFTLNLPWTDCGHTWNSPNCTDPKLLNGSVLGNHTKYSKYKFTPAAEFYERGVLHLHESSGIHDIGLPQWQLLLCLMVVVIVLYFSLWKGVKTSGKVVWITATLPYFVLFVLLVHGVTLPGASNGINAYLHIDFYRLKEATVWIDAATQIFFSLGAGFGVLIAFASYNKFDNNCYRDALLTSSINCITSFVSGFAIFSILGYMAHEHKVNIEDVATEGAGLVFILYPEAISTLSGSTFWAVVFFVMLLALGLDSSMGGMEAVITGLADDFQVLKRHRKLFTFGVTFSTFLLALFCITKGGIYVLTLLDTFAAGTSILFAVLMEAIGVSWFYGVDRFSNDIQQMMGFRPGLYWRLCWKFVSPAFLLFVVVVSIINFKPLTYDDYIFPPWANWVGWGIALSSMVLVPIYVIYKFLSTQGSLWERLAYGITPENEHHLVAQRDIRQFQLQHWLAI

[4] = Protein binding in plasma; details: mouse
[5] = system: voltage-gated sodium channel; assay: Lead Profiling Screen; assay type: binding; details: significant interaction
[6] = Protein binding in plasma; details: rat
Kir7.1 = molecular target: T3, Kir7.1 (Homo sapiens, UniProt O60928, M125R); assay: Whole-cell patch clamp electrophysiology, Kir7.1; assay type: cell-based
T3 sequence (O60928 1-360 M125R): T2 sequence (O60928 1-360 M125R)
How it was run: (§2)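 Human Kir7.1 (WT or mutant) was transiently co-transfected with EGFP into HEK-293T cells, which were replated next day on poly-L-lysine coverslips. Whole-cell clamp used bath 5 mM KCl, pH 7.4, and pipette 135 mM KCl, pH 7.3. Cells were held at −75 mV, stepped 500 ms to −120 mV, then ramped to 120 mV, every 5 s. Increasing test-compound doses were superfused, then BaCl₂ block; current read at −120 mV; variable-slope Hill fit, mean of n = 5.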

Kir7.1-WT = Kir7.1-WT (Homo sapiens, UniProt O60928); assay: Whole-cell patch clamp, Kir7.1-WT; assay type: cell-based; details: read-out: Kir7.1-WT IC50, -120 mV
Sequence of Kir7.1-WT (O60928 whole entry): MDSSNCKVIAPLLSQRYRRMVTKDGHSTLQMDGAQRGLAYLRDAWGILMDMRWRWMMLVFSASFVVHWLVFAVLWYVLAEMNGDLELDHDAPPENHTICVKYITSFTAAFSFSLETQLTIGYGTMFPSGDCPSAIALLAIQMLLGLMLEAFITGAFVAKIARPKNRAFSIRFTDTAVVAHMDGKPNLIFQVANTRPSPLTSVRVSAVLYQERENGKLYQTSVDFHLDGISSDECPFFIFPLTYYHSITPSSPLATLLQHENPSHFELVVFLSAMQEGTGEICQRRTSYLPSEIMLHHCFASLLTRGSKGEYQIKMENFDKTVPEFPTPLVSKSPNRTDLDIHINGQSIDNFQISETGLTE
How it was run: as §2

Kir7.1 E149Q/M125R = Kir7.1 E149Q/M125R (Homo sapiens, UniProt O60928, E149Q/M125R); assay: Whole-cell patch clamp, Kir7.1 E149Q/M125R mutant; assay type: cell-based; details: -120 mV
Sequence of Kir7.1 E149Q/M125R (O60928 whole entry M125R/E149Q): as the sequence (O60928 whole entry) above, with M125R, E149Q counted along it
How it was run: as §2

[7] = plasma
[8] = plasma; remark: listed apart in the source
Kir7.1-M125R [9] = molecular target: T2, Kir7.1-M125R; assay: Whole-cell voltage clamp, Kir7.1-M125R; assay type: cell-based
How it was run: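 HEK-293T cells transiently co-transfected with WT or mutant human Kir7.1 plus EGFP marker, replated next day on poly-L-lysine coverslips. Bath: 135 NaCl, 5 KCl, pH 7.4; pipette: 135 KCl, 1 EGTA, pH 7.3 (mM). Hold −75 mV, step to −120 mV for 500 ms, ramp to 120 mV. Increasing test compound concentrations superfused, then Ba²⁺ block. Inhibition at −120 mV; Hill-equation IC50, n = 5.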

[10] = plasma; remark: listed apart in the source
Kir7.1-WT-A150S = Kir7.1-WT-A150S (Homo sapiens, UniProt O60928, A150S); assay: Whole-cell patch clamp, Kir7.1-WT-A150S mutant; assay type: cell-based; details: -120 mV
Sequence of Kir7.1-WT-A150S (O60928 whole entry A150S): as the sequence (O60928 whole entry) above, with A150S counted along it
How it was run: as §2

Sequence of hERG (Q12809 whole entry): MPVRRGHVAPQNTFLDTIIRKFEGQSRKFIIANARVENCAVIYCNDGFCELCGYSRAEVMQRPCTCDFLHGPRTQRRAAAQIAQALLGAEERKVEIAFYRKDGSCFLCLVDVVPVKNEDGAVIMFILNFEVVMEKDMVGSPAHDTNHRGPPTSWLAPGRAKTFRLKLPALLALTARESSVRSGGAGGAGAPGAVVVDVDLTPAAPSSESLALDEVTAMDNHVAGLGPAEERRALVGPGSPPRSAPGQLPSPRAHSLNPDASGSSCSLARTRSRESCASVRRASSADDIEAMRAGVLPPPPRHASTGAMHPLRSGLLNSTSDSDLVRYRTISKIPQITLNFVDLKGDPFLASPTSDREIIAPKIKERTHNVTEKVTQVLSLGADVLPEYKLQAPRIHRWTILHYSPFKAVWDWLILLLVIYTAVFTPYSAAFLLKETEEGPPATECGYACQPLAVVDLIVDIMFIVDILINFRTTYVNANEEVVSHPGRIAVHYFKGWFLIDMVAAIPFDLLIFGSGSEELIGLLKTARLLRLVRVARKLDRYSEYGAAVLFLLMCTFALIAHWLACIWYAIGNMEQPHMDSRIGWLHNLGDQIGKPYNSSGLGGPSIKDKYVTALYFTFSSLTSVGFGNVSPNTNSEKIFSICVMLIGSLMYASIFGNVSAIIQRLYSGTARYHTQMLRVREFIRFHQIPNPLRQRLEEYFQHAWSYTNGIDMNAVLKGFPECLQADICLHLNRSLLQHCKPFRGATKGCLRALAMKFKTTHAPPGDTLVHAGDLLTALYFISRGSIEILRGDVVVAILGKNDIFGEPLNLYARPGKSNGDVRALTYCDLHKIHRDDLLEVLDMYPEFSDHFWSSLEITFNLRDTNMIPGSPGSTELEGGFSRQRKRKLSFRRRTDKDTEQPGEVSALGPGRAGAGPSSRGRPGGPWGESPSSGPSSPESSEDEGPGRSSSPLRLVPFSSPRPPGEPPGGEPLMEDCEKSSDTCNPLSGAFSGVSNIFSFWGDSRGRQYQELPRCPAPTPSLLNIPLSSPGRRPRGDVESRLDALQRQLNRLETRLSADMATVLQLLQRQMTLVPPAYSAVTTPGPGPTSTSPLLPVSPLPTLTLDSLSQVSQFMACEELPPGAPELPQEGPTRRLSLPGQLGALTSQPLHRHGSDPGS

For `CC(C)OC(=O)NC1CCN(Cc2cc(Cl)c3cccnc3c2O)CC1` [Compound 19, iso-Propyl (1-((5-chloro-8-hydroxyquinolin-7-yl)methyl)piperidin-4-yl)carbamate], the “Ancillary pharmacology, hERG” value (hERG) was “clean ancillary pharmacology”, the “Radioligand displacement, L-type calcium channel” value (L-type calcium channel) was > 50% and the “Kir Channel Selectivity (Fold) 2.1” value (Kir2.1) was “at least 23 Fold”. The “Kir Channel Selectivity (Fold) 2.1” value (Kir2.1; listed as 19 (ML418)) was >23 Fold, the “Radioligand displacement, Dopamine D2S receptor” value (Dopamine D2S receptor) was > 50% and the “Kir Channel Selectivity (Fold) 1.1” value (Kir1.1) was “at least 23 Fold”. The “Kir Channel Selectivity (Fold) 1.1” value (Kir1.1; listed as 19 (ML418)) was >23 Fold, the fraction unbound [1] was 0.01 and the brain concentration [2] was 323.9 ng/g. The “Radioligand displacement, Dopamine D4.2 receptor” value (Dopamine D4.2 receptor) was > 50%, the “Radioligand displacement, Sigma σ1 receptor” value (Sigma σ1 receptor) was > 50% and the IC50 (Kir7.1-M125R [3]) was 1.3 µM. For the same molecule, the “Radioligand displacement, Norepinephrine receptor” value (Norepinephrine receptor) was > 50%, the fraction unbound [4] was 0.114 and the “Radioligand displacement, voltage-gated sodium channel” value [5] was > 50%. For the same molecule, the fraction unbound [6] was 0.088 and the IC50 (Kir7.1; Kir7.1 IC50 (Patch clamp), -120 mV) was 300 nM and 310 nM.
For `Oc1c(CN2CCC(Cc3ccccc3)CC2)cc(Cl)c2cccnc12` [VU714], the IC50 (Kir7.1-WT) was 1400 nM and ~2000 nM, the “Kir2.1 IC50 (Tl+ flux)” value (Kir2.1) was “insensitive” and the “Kir Channel Selectivity (Fold) 2.1” value (Kir2.1) was >5 Fold. For the same molecule, the IC50 (Kir2.1; read-out: Kir2.1 IC50 (Tl+ flux)) was > 30 µM, the “Effect of mutation E149Q/M125R on sensitivity” value (Kir7.1 E149Q/M125R; 3 µM) was “partial, albeit significant (P<0.05), loss of sensitivity” and the IC50 (Kir7.1 E149Q/M125R; read-out: Kir7.1-M125R-E149Q IC50, patch clamp) was 18.1 µM and ~18 µM. For the same molecule, the “Kir Channel Selectivity (Fold) 1.1” value (Kir1.1) was 3 Fold, the “PPB (%Fu) Rat” value [7] was 1.8% and the IC50 (Kir7.1-M125R [3]; read-out: Kir7.1 IC50 (Thallium flux), hKir7.1 (M125R) Tl+ flux, average n = 3) was 5.6 µM. The “PPB (%Fu) Human” value [8] was 0.5%, the “Shift in IC50, patch clamp electrophysiology compared with Tl+ flux” value (Kir7.1-M125R [9]) was 3.7 fold and the “Inhibition of outward and inward Kir7.1-M125R-mediated current” value (Kir7.1-M125R [9]; 10 µM) was “fully inhibited”. For the same molecule, the “Effect of M125R mutation on sensitivity” value (Kir7.1-M125R [9]; compared with WT) was “does not alter VU714 sensitivity”, the IC50 (Kir7.1-M125R [9]; read-out: Kir7.1-M125R IC50 (whole-cell voltage clamp), -120 mV) was 1500 nM and 1600 nM and ~2000 nM and the “PPB (%Fu) Mouse” value [10] was 0.7%. The “Effect of mutation A150S on inhibition” value (Kir7.1-WT-A150S; 3 µM) was “partial loss of inhibition”, the IC50 (Kir7.1-WT-A150S; read-out: Kir7.1-WT-A150S IC50, patch clamp) was 6.9 µM and ~7 µM and the IC50 (Kir7.1; read-out: Kir7.1 IC50 (Patch clamp), -120 mV) was 1500 nM.
